Test results: the RNAGym collection of RNA variant scans (doi:10.1101/gad.245936.114)
Variants at the floor of the assay were thinned out.

B1: tRNA (parent)
chain: CUCUCGGUAGCCAAGUUGGUUUAAGGCGCAAGACUUUAAUUUAUCACUACGAAAUCUUGAGAUCGGGCGUUCGACUCGCCCCCGGGAGAUUUUUUCCUCGAGCAA

Variants of: B1
Test: nonsense suppression (GFP-seq) (ratio to wild type); higher = more function; SUP4oc tRNA, yeast GFP reporter sort-seq
How it was run: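 Sorted GFP/RFP bins of yeast were each Illumina-sequenced with a phred ≥30 cutoff; the cells held a genome-integrated ochre-suppressor tRNA variant from a library with ~3% random mutations, a galactose-driven GFP ochre reporter, and RFP. Culture was in raffinose/galactose medium containing 80 mg/L adenine. Nonsense suppression, termed GFPSEQ, is the median GFP/RFP of the bins weighted by each variant's estimated cell share per bin, relative to the unmutated parent tRNA, for variants reaching ≥100 reads and ≥30 cells.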

Variant | nonsense suppression
A9G G84U | 0.0539
A9G G84A | 0.0699
A9U A30G | 0.0995
A9G U17A | 0.92
A9G U17C | 0.113
G10U A31G | ≤ 0.026
A9U U17C | 0.128
A9G U63C A74U C75U C79U | ≤ 0.026
C11A A14G U63C | ≤ 0.026
A9G U21C A60U | ≤ 0.026
G10U A13C | 0.0296
G10A A31C | ≤ 0.026
G10C G26A G65A A87U | ≤ 0.026
A9G C72U | 0.0591
A9G U20G C75G | 0.831
G10C C29G C79U | ≤ 0.026
G10C G25C G61C U71A | ≤ 0.026
G10C G15C U20G | ≤ 0.026
A9G U21A | 0.36
G10U U55C | 0.0469
A9U C75U | 0.656

Variant | nonsense suppression
A9U C64U | 0.0349
G10U C12G A31U G32U C68G | ≤ 0.026
A9G U76G C80G | ≤ 0.026
A9G G73U | 0.053
A9G G73A | 0.12
A9U A24C G66C C83U G85A | ≤ 0.026
G10A U63G | 0.0314
G10A A54C | 0.0309
G10U A54C G86C | ≤ 0.026
A9G C72G U76G G88U | ≤ 0.026
A9U A14U | 0.0588
G10C A54U | ≤ 0.026
G10U G85C | ≤ 0.026
A9U C11G C68A | ≤ 0.026
A9U A31G | 0.193
G10U G84A G86U | ≤ 0.026
G10A G78U | 0.0324
G10A G78A | 0.0314
G10A C72A C80A | ≤ 0.026
A9U G66A | 0.0305
A9U G25U G26C C64A G65A G73A | ≤ 0.026

Variant | nonsense suppression
A9U U21G U22C | ≤ 0.026
A9U U16A | 0.13
A9U U16G | 0.202
A9U G61A C72A | ≤ 0.026
A9U C11U G32C C34G A54U | ≤ 0.026
G10A C56U G73A | ≤ 0.026
A9U G19C G65C A74C | ≤ 0.026
A9G U55C | 0.245
A9U C72G | 0.0446
A9U A33G | 0.0334
G10A G32C | ≤ 0.026
A9G U16C G18U | ≤ 0.026
G10A G59A | ≤ 0.026
A9G G10U C80U A87C | ≤ 0.026
A9G U16A U55C | 0.188
A9U A74U | 0.106
A9U A74G | 0.0977
A9U A54U | 0.222
A9U A54G | 0.0306
A9U A54C | 0.0503
G10U G18A C75U | ≤ 0.026

Variant | nonsense suppression
A9G U17C U22C | 0.133
A9U A13U | 0.819
A9U G15A | 0.0449
A9U U57G G65C | ≤ 0.026
G10A U70C G78C A89C | ≤ 0.026
G10A U21G G67C C79A | ≤ 0.026
G10U C27A | 0.119
G10U A14U | 0.19
G10A C29G A54G | ≤ 0.026
A9U G18C | ≤ 0.026
A9G U16G | 0.551
A9G U16A | 0.845
G10A G32C G88C | ≤ 0.026
A9U U63C | 0.0507
A9U U55A | ≤ 0.026
A9U C77U | 0.0389
G10C C27G G73C | ≤ 0.026
A9G U71C | 0.0266
G10A G28C G61C | ≤ 0.026
A9U G84A | 0.138
A9U G84U | 0.0747
